Assay results published in ChEMBL document CHEMBL1145036, “Inhibition of papilloma formation by analogues of 7,8-dihydroretinoic acid” (2003).
Where “and” joins values, the source holds several entries; their conditions need not be identical. Equal values may be shown once.

Key:
[1] = target: T1, Retinoic acid receptor alpha (Mus musculus) (UniProt P11416); experiment: Inhibition of [3H]-retinoic acid binding to murine retinoic acid receptor RAR alpha; parameters: concentration or dose not given beside the values; conditions: concentration not given here
T1 sequence (whole entry): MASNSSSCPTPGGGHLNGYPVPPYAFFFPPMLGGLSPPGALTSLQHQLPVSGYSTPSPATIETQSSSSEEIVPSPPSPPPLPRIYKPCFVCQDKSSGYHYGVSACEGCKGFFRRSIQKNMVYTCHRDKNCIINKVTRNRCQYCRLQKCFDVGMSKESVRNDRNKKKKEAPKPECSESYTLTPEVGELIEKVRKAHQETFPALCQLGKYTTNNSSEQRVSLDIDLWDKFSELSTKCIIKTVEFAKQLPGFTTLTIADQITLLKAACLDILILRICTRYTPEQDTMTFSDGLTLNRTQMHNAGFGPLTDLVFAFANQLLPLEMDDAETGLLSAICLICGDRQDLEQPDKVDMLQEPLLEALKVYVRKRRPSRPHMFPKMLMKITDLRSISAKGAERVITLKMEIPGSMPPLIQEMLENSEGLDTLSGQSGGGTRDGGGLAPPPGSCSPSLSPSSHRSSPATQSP
Method in brief: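 RARα binding: inhibition of tritiated retinoic acid binding by a 200-fold molar excess of unlabeled retinoid, expressed as percent inhibition.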

Mus musculus [2] = species on record: Mus musculus; experiment: Antitumor activity in CD-1 female mouse skin Papilloma assay; assay type: functional
Method in brief: (§1)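 CD-1 female mice. Initiation with DMBA (0.2 μmol in 0.2 mL acetone) on shaved dorsal skin. Promotion began 14 days later with TPA (10 nmol in acetone) twice weekly. Retinoid applied topically in 0.2 mL acetone to the same area. Dose-response used 137.7/135.7, 45.9, 15.3 or 5.1 nmol. Papillomas counted per mouse at day 83–89 after promotion start. Tumor-free mice also recorded. ED50 derived from the dose-response.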

Mus musculus [3] = species on record: Mus musculus; experiment: Antitumor activity in CD-1 female mouse skin Papilloma assay at 15.3 nmol dose; assay type: functional; method in brief: as §1
Mus musculus [4] = species on record: Mus musculus; experiment: Antitumor activity in CD-1 female mouse skin Papilloma assay at 5.1 nmol dose; assay type: functional; method in brief: as §1
Mus musculus [5] = species on record: Mus musculus; experiment: Antitumor activity in CD-1 female mouse skin Papilloma assay at 135.7 nmol dose; assay type: functional; method in brief: as §1
Mus musculus [6] = species on record: Mus musculus; experiment: Antitumor activity in CD-1 female mouse skin Papilloma assay at 45.9 nmol dose; assay type: functional; method in brief: as §1

SMILES	inhibition [1] [%]	ED50 (Mus musculus [2]) [nmol]	also measured
CC(/C=C/C=C(\C)C(=O)Nc1c(C)cc(C(C)(C)C)cc1C(C)(C)C)=C\C(=O)O	15	–	–
COc1cc(NC(=O)/C(C)=C/C=C/C(C)=C/C(=O)O)cc(OC)c1	–	> 45.9	–
CC(/C=C/C=C(\C)C(=O)Nc1ccc(C(C)(C)C)cc1C(C)(C)C)=C\C(=O)O	0	> 100	–
COC(=O)/C=C(C)/C=C/C=C(\C)C(=O)Nc1ccc(C(C)(C)C)cc1C(C)(C)C	–	> 100	–
CCOC(=O)/C=C(C)/C=C/C=C(C)/C=C/c1c(C)cc(OC)c(C)c1C [ETRETINATE]	–	7.2	–
CC1=C(/C=C/C(C)=C/C=C/C(C)=C/C(=O)O)C(C)(C)CCC1 [TRETINOIN]	–	5.2	Control (Mus musculus [3]): 8%
CC(/C=C/C=C(\C)COc1c(Cl)cc(F)cc1Cl)=C\C(=O)O	–	> 100	–
CC(/C=C/C=C(\C)C(=O)Nc1c(C)cc(C)cc1C)=C\C(=O)O	–	> 100	–

Further lines, with some results ahead:

inhibition [1] [%]	SMILES	ED50 (Mus musculus [2]) [nmol]	also measured
30	CC(/C=C/C=C(\C)COc1c(C)cc(C)cc1C)=C\C(=O)O	60	–
0	CC(/C=C/C=C(\C)COc1ccc(F)cc1C)=C\C(=O)O	45.9	–
25	COc1ccc(OC/C(C)=C/C=C/C(C)=C/C(=O)O)c(C(C)(C)C)c1	> 100	–
5	CC(/C=C/C=C(\C)COc1ccc(C(C)(C)C)cc1C(C)(C)C)=C\C(=O)O	> 45.9	–
30	CC(/C=C/C=C(\C)COc1cc(C)cc(C)c1C)=C\C(=O)O	27	Control (Mus musculus [3]): 66%; No. of tumors/mouse (Mus musculus [3]): 22 and 9.2; Control (Mus musculus [4]): 89%; No. of tumors/mouse (Mus musculus [4]): 29 and 12.4; Control (Mus musculus [5]): 10%; Control (Mus musculus [6]): 36%; No. of tumors/mouse (Mus musculus [6]): 15 and 5
